In ChEMBL document CHEMBL3271958, “Azaparacyclophanes. A novel class of conformationally rigid analogs of phenylethylamine and phenylpropylamine” (J Med Chem, 1976):
Activity calls are given as the source filed them. The rule behind the calls is not given here.

Legend:
Mus musculus [1] = assay: Induction of mydriasis in mouse assessed as […] at 100 mg/kg, ip by binocular microscopic analysis; type: functional, organism-based; parameters: dose 100 mg/kg
Method in brief: (§1)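 Mouse pupil diameter was read through a binocular microscope fitted with an ocular micrometer (Pulewka method), after dosing within the mouse behaviour screen.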

Rattus norvegicus = assay: Central dopaminergic activity in rat assessed as dopaminergic stimulant activity at 30 mg/kg, ip; type: ADME, organism-based; parameters: dose 30 mg/kg, route intraperitoneal; details: in vivo
Method in brief: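 Rats carrying 6-hydroxydopamine lesions of the nigrostriatal pathway (Ungerstedt), dosed 30 mg/kg ip. Rotation was scored: ipsilateral turning indicates release of endogenous dopamine, contralateral turning indicates direct dopamine-receptor stimulation.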

Mus musculus [2] = assay: Sympathomimetic activity in mouse assessed as signs of exophthalmia at 100 mg/kg, ip; type: ADME, organism-based; parameters: dose 100 mg/kg, route intraperitoneal; details: in vivo
Method in brief: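 Irwin-type mouse behavioural screen with intraperitoneal doses of 10, 30, 100 and 300 mg/kg, compound given as the hydrochloride salt. Animals were scored by observation for overt signs, including exophthalmia as an indicator of sympathomimetic activity and mydriasis. Pupil diameter was measured under a binocular microscope with an ocular micrometer.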

Mus musculus [3] = assay: Induction of mydriasis in mouse assessed as papillary diameter at 30 mg/kg, ip by binocular microscopic analysis; type: functional, organism-based; parameters: dose 30 mg/kg; method in brief: as §1
Mus musculus [4] = assay: Toxicity in mouse at 30 mg/kg, ip; type: organism-based; parameters: dose 30 mg/kg, route intraperitoneal; details: in vivo
Felis catus [5] = assay: Anticholinergic activity in cat assessed as effect on acetylcholine-induced normal heart rate and blood pressure changes at 1 to 10 mg/kg, iv; type: ADME, organism-based; parameters: dose 1-10 mg/kg, route intravenous; details: in vivo
Method in brief: (§2)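 Pentobarbital-anaesthetised cat monitored for blood pressure and heart rate. Hydrochloride salt given as cumulative iv doses of 1, 3 and 10 mg/kg, each tested against a standard acetylcholine challenge of 1 μg/kg, noting any change in the normal heart-rate and pressure responses.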

Felis catus [6] = assay: Sympathomimetic activity in iv dosed cat assessed as increase of heart rate and blood pressure; type: ADME, organism-based; details: in vivo; method in brief: as §2
Mus musculus [7] = assay: Sympathomimetic activity in mouse assessed as signs of exophthalmia and piloerection at 10 to 300 mg/kg, ip; type: ADME, organism-based; parameters: dose 10-300 mg/kg, route intraperitoneal; details: in vivo
Mus musculus [8] = assay: Induction of mydriasis in mouse assessed as papillary diameter at 25 mg/kg, sc by binocular microscopic analysis; type: functional, organism-based; parameters: dose 25 mg/kg; method in brief: as §1
Mus musculus [9] = assay: Toxicity in mouse at 100 mg/kg, ip; type: organism-based; parameters: dose 100 mg/kg, route intraperitoneal; details: in vivo

SMILES | Activity (Mus musculus [1]) | Activity (Rattus norvegicus) | Activity (Mus musculus [2]) | Activity (Mus musculus [3]) | Activity (Mus musculus [4]) | Activity (Felis catus [5]) | Activity (Felis catus [6]) | Activity (Mus musculus [7]) | Activity (Mus musculus [8]) | Activity (Mus musculus [9])
CCCCc1ccc(CCCNC)cc1.Cl | Active | Non-toxic | Toxic |  |  |  |  |  |  | 
O=C(O)/C=C\C(=O)O.c1cc2ccc1CCCCCCNCC2 |  | Non-toxic |  | inactive | Toxic |  |  |  |  | 
Cl.c1cc2ccc1CCCCCNCCC2 |  | Non-toxic |  | Active |  | Non-toxic | Non-toxic | Non-toxic | Active | 
CCCCCc1ccc(CCNC)cc1.O=C(O)/C=C\C(=O)O | inactive | Non-toxic |  |  |  |  |  |  |  | Toxic
